From PubChem BioAssay
Sampled rows, rich in hits. Any-hit rate of the full collection: about 11%.
Htt clearance: mutant huntingtin protein clearance. hit rate 0.42% among 47,000. AID 853. HeLa Exon1htt(103Q)mCFP, aggregate imaging; zero = plate's median compound well. inhibition, % at 1.5 µM;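 active = inhibition of aggregate fluorescence above about 70%, also judged a hit by eye on the cell image, limit read from the data, passing the limit was not always enough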;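 also: cells exposed to compound for three days before fixation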
RORa activator: activators of human nuclear receptor RORA; P35398; CHO-K1 Gal4-RORA LBD luciferase reporter, luminescence; percent increase over mock-subtracted basal signal; activation, % at 10 µM; hit rate 1.5% among 65,000;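 active = activation above the mean of all tested compounds plus 3 SD, cut at about 49% in these data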;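 also: 0% = DMSO-treated RORA cells and 100% = added signal equal to DMSO minus mock-transfected cells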
D1 allo mod: allosteric modulators of human D1 dopamine receptor. P21728. AID 641. HEK293 D1, CRE-luciferase, dopamine EC30 potentiation; actives deviate in either direction. B-score at 10 µM. hit rate 5.9% among 58,000;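 active = luminescence count or its row- and column-corrected plate score outside the 99.7% band of the plate's sample wells, on either side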
M1 antag: M1 muscarinic receptor (rat) antagonism. P08482. CHO-M1 cells, Fluo-4 calcium, ACh EC80 antagonist mode; stronger effect = lower value. B-score at 10 µM. hit rate 3.4% among 64,000. AID 628;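 active = calcium fluorescence response, raw or row-and-column corrected B-score, differing from the plate sample mean either way at a set confidence level, mostly lower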
Target sequence (P08482 whole entry, looked up): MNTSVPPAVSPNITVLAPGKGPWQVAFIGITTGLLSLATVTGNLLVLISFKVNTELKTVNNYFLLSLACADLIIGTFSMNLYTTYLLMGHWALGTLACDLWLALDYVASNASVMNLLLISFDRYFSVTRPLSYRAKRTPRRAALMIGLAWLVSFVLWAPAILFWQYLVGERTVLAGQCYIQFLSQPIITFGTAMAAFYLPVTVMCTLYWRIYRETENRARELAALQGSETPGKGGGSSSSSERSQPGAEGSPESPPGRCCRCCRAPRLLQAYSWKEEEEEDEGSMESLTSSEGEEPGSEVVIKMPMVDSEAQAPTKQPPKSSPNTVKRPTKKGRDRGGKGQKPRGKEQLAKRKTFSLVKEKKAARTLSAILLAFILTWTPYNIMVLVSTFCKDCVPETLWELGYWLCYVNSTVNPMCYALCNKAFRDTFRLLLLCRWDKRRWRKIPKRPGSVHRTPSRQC
M1 ag: M1 muscarinic receptor agonism. CHO-M1 cells, Fluo-4 calcium fluorescence, agonist mode; stronger effect = higher value. hit rate 3% among 64,000. B-score at 10 µM;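 active = fluorescence rise, raw or as B-score row- and column-corrected plate score, outside the 99.7% band of its plate's samples, either direction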
SF-1 act: activators of human nuclear receptor SF-1; CHO-K1 Gal4-SF-1 LBD luciferase reporter; % increase over DMSO SF-1-specific signal; activation, % at 10 µM; hit rate 1.9% among 65,000; AID 522;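 active = activation above the mean activation of all tested compounds plus 3 SD, cut at about 50% in these data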
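Compound – one dose, 10 µM compound, 1% DMSO · Test system – transient Gal4-SF-1 LBD reporter, CHO-K1 · Input – 4,000 cells in each well · Read-out basis – percent activation relative to DMSO median and mock-transfected background · Replicates – single measurement per compound · Technique – steady-glow luciferase luminescence, read after 15 min reagent incubation · Timing – 20 h compound treatment, 37 °C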
D1 mod confirm: D1 receptor (human) allosteric modulation, confirmed; shares compounds with D1 allo mod; hit rate 88% among 2,200; luminescence at 10 µM; HEK293 D1 CRE-luciferase, dopamine EC30 potentiation; stronger effect = higher value;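 active = luminescence in either of two replicates above the same-plate mean plus 3 SD of the low-dose dopamine control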
D1 ag no DA: secondary test of D1 modulators: activity without dopamine | HEK293 D1 CRE-luciferase, luminescence, no dopamine; stronger effect = higher value | luminescence at 10 µM | hit rate 0.8% among 1,900 | shares compounds with D1 allo mod | AID 646; in the data active = luminescence above about 3900
Isoprot counter: counter-screen for D1 modulators: isoproterenol response in HEK293 cells. shares compounds with D1 allo mod. hit rate 63% among 2,200. HEK293 D1 CRE-luciferase, isoproterenol EC30 counter-screen. AID 647. calls only at 10 µM;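 active = luminescence in either replicate above plate mean of wells with a partly effective reference agonist dose plus 3 SD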;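 also: isoproterenol raises cAMP through native beta-adrenoceptor Gs so signal bypasses D1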
Starred values were filed as active, the others as inactive; i = inactive; ? = inconclusive; . = not tested or not shown; + = active, no number.

SMILES | Htt clearance | RORa activator | D1 allo mod | M1 antag | M1 ag | SF-1 act | D1 mod confirm | D1 ag no DA | Isoprot counter
COC(=O)[C@H](CCSC)NC(=O)NCc1ccc(S(N)(=O)=O)cc1 | -54 | -10 | -0.067 | 0.064 | 0.55 | -6 | . | . | .
Cc1c(-c2ccccc2)nc(N)c(C#N)c1-c1ccco1 | 33 | 4 | 5* | -0.16 | 0.091 | -9 | 15044* | 1636 | i
COc1cccc(Cn2nnc(C(=O)NCc3ccc(F)cc3)c2N)c1 | 12 | -19 | 1.3 | -0.42 | -1.4 | -20 | . | . | .
COC(=O)c1c(NC(=O)CN2CCC(C)CC2)c2c(C)cccc2n1C | -17 | -15 | 0.84 | -0.49 | -2.3 | -14 | . | . | .
c1ccc2c(c1)nc(Nc1ccc3c(c1)OCO3)c1nnnn12 | . | 38 | 8.6* | 0.69 | 0.73 | 18 | 10812* | 1496 | +
C=CCn1c(N)c(C(=O)OC(C)CC)c2nc3ccccc3nc21 (configuration not stated) | -35 | -15 | 7.5* | 0.39 | 0.57 | -5 | 14864* | 1544 | +
Cn1cnc2c1c(=O)n(Cc1ccc(F)cc1Cl)c(=O)n2C | -26 | -4 | 4* | -0.048 | -0.13 | 1 | 6528* | 1544 | i
N#Cc1c2c(c(NCCN3CCOCC3)n3c1nc1ccccc13)CCCC2 | -32 | -22 | 3.5* | -0.0093 | 2 | -3 | 15848* | 1800 | +
c1ccc2c(c1)CCCN2c1nc2ccccc2n2cnnc12 | . | 37 | 7* | 0.085 | -0.93 | 54* | 9840* | 1760 | i
Cc1noc(C)c1CSc1nc2[nH]ncc2c(=O)n1-c1ccccc1 | . | -6 | 11* | 0.75 | 0.0024 | -11 | 14168* | 1776 | +
COc1ccc(OC)c(C2=Nn3c(nnc3-c3ccco3)SC2)c1 | 53 | 3 | . | 0.22 | 0.049 | 14 | . | . | .
Cc1cc2n(n1)C(c1ccsc1)Nc1ccccc1-2 (configuration not stated) | . | -3 | 14* | -0.68 | 0.35 | -18 | 15520* | . | +
O=C(CSc1nc(Nc2ccccc2)nc(N2CCOCC2)n1)Nc1ccc2c(c1)OCCO2 | -68 | -28 | 3.4* | 0 | 0.012 | 8 | 8860* | . | +
CCc1nnc(NC(=O)CSc2nc3cccnc3n2C2CCCCC2)s1 | 41 | -10 | 6.2* | 1.3 | -0.51 | -2 | 8624* | 1648 | +
COc1ccc(-c2noc(COc3ccc(C)c(C)c3)n2)cc1OC | 21 | -6 | 4.5* | 0.25 | 0.057 | 5 | 9288* | . | +
Cc1ccc2c(C)nc(NC3=NCN(C(C)C)CN3)nc2c1 | -27 | -12 | -1.6 | -0.14 | -0.3 | -15 | . | . | .
CN(C)c1nc(N)nc(CSc2n[nH]c(-c3ccccc3)n2)n1 | 16 | -7 | 7.8* | 0.032 | 0.66 | 32 | 9244* | 1568 | +
Cc1noc(C)c1CSc1nc2ccccc2c(=O)n1-c1ccc(F)cc1F | ? | 9 | . | . | . | 19 | . | . | .
CCSc1nnc(CNc2ccc(F)cc2)n1CC1CCCO1 (configuration not stated) | -46 | -1 | -1.3 | 1 | -0.013 | -12 | . | . | .
COc1ccc(-c2noc(CN3CCN(c4ccccc4)CC3)n2)cc1 | . | -22 | -0.32 | 0.56 | -1 | -9 | . | . | .
c1csc(CNc2ncnc3sccc23)c1 | . | -39 | -0.21 | . | . | -51 | . | . | .
CC(C)CCn1c(SCC(=O)c2ccccc2)nc2c1c(=O)[nH]c(=O)n2C | 29 | 6 | 1.4 | 0.84 | 1.1 | -14 | . | . | .
O=C(CCCOc1ccccc1)N1CCN(c2ccccc2)CC1 | 2 | . | . | . | . | . | . | . | .
CC(=O)N(CN1C(=O)c2ccccc2C1=O)c1ccccc1 | . | 13 | -0.13 | -0.89 | 1 | -5 | . | . | .
O=C(CSc1nc2ccccc2[nH]1)Nc1cc(C(F)(F)F)ccc1N1CCOCC1 | . | -2 | 4* | 0.22 | 0 | -1 | 7804* | . | i
SMILES | Htt clearance | RORa activator | D1 allo mod | M1 antag | M1 ag | SF-1 act | D1 mod confirm | D1 ag no DA | Isoprot counter
COc1ccc(OC)c(C2=Nn3c(nnc3C3CCCCC3)SC2)c1 | . | -8 | 16* | 0.61 | 0.44 | -2 | 17128* | . | +
O=C(CC1SC(=NC2CCCCC2)NC1=O)Nc1ccccc1 (configuration not stated) | -24 | -21 | 2.6* | 0.71 | -0.54 | 12 | 6104* | 1644 | i
Cc1nc2scc(-c3cccs3)c2c(=O)n1-n1cccc1 | 4 | 6 | 4.1* | 0.5 | 0.31 | -23 | 9316* | 1476 | +
Cc1ccsc1C(=O)OCC(=O)NCC1CCCO1 (configuration not stated) | . | 22 | -0.55 | 1.2 | -0.12 | 4 | . | . | .
COc1ccc(Nc2nc(N)nc(C(F)(F)F)n2)c(OC)c1 | -2 | 1 | 4.2* | 0.17 | 0.96 | 16 | 11048* | 1732 | +
CCNc1nc(C)cc(COC)c1C#N | . | 6 | 4.7* | -0.24 | -0.029 | -11 | 10012* | . | +
COc1ccc(OC)c(S(=O)(=O)Nc2cc(Cl)cc(Cl)c2)c1 | . | 3 | . | -0.71 | -0.46 | -7 | . | . | .
CCOc1ccc(C(=O)NCC(=O)OC(C)C(=O)NCc2ccco2)cc1OCC (configuration not stated) | -19 | -14 | 6* | 0.58 | -1.2 | -1 | 5900 | . | +
C=CCSc1nc(N)c2c(C)c(C)sc2n1 | . | 14 | 4.9* | 0.2 | 1 | 24 | 18248* | 1540 | +
CC(=O)c1c(C)[nH]c(C(=O)NCCN2CCC(C)CC2)c1C | 43 | -4 | 0.7 | 0.098 | -0.55 | 9 | . | . | .
O=C(Cn1cnc2c(cnn2-c2ccc(Cl)cc2)c1=O)NCC1CCCO1 (configuration not stated) | 23 | 12 | . | -0.25 | -1.1 | 4 | . | . | .
Cc1c(S(=O)(=O)N2CCN(c3cccc(C(F)(F)F)c3)CC2)c(=O)n(C)c(=O)n1C | . | -8 | -0.26 | -0.035 | -0.4 | -12 | . | . | .
N#Cc1ccc(-c2ccco2)nc1SCc1ccccc1 | -25 | 1 | 3.1* | . | . | 4 | 17912* | 1576 | i
O=C(NCc1ccco1)c1cnn2c1NC(c1ccccc1)CC2C(F)(F)F (configuration not stated) | -5 | -17 | . | 1 | 0.28 | 11 | . | . | .
Cn1ccnc1Sc1nc(Nc2cccc(Cl)c2)nc(N2CCOCC2)n1 | 52 | -6 | 8.4* | 0.68 | 0.49 | 5 | 15596* | 1596 | +
COc1ccc(-c2nnc(SCC(=O)N3CCCC3)o2)cc1OC | 51 | -11 | 0.19 | -0.94 | 0.51 | 3 | . | . | .
COc1ccc(-c2cc(C(=O)N3CCc4ccccc4C3)no2)cc1OC | 42 | 7 | 4.6* | -1.3 | -0.7 | 16 | 10752* | 1528 | +
CCOc1ccc(S(=O)(=O)Nc2cccc(Cl)c2)cc1 | -26 | 12 | -0.039 | -0.56 | 1.6 | 1 | . | . | .
